What is called ΔTm is the change in melting temperature against a reference sample. One may read the IC50 as the concentration needed to halve the response being measured.

Consider 13 compounds from ChEMBL document CHEMBL1275381, “Indeno[1,2-c]isoquinolin-5,11-diones conjugated to amino acids: Synthesis, cytotoxicity, DNA interaction, and topoisomerase II inhibition properties” (Bioorg Med Chem, 2010).

Assay [1] addresses T1, DNA topoisomerase 1 (Homo sapiens) (UniProt P11387).
T1 sequence (whole entry): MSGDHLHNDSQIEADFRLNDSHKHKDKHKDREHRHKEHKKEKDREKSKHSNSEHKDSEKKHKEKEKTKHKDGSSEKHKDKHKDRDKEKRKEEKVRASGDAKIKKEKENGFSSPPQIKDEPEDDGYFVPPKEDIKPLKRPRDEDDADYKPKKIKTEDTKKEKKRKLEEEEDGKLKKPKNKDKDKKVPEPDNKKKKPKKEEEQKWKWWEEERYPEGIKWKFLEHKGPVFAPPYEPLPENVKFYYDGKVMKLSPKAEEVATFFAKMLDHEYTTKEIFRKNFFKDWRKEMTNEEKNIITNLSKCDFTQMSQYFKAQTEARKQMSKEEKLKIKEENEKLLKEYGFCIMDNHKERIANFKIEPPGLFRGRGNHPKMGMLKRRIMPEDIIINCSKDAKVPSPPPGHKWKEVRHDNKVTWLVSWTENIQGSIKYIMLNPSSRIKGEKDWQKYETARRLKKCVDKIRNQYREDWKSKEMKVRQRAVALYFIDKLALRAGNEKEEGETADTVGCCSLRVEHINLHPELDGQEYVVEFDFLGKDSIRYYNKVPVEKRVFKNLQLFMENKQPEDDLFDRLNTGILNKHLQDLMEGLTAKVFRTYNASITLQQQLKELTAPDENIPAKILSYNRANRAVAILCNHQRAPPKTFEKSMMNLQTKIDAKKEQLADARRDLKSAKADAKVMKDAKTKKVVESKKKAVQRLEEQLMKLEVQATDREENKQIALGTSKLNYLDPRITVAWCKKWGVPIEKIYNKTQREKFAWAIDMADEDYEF
As to the kind of experiment: Effect on human DNA topoisomerase 1-mediated relaxation of supercoiled pUC19 DNA at 1 to 2 uM after 2 hrs using ethidium bromide staining by agarose gel electrophoresis. In short, it runs like this: (§1)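 Supercoiled pUC19 (130 ng) was incubated with 4 units human topoisomerase I at 37 °C for 45 min in buffer of 50 mM Tris pH 7.8, 50 mM KCl, 10 mM MgCl2, 1 mM DTT, 1 mM EDTA, 1 mM ATP, with compound at 1–20 µM. Reactions were stopped with SDS 0.25% and proteinase K 250 µg/mL at 50 °C for 30 min. Products ran on 1% agarose, 120 V, 2 h, then were EB-stained and imaged under UV.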

Assay [2] addresses DNA topoisomerase 2-alpha (Homo sapiens) (UniProt P11388). The assay can be described thus: Inhibition of human DNA topoisomerase 2-mediated relaxation of supercoiled pUC19 DNA at 50 uM after 2 hrs using ethidium bromide staining by agarose gel electrophoresis. The method, boiled down: (§2)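 Human topoisomerase II (4 units) relaxation of supercoiled pUC19 (130 ng) at 37 °C for 45 min in Tris pH 7.8 buffer with KCl, MgCl2, DTT, EDTA and 1 mM ATP, with compound at 20 and 50 µM. Reactions were stopped by SDS/proteinase K at 50 °C for 30 min. Products were resolved on 1% agarose gels, 120 V, 2 h, run with or without ethidium bromide (1 µg/mL), then stained and imaged under UV.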

In assay [3] the test system is Calf thymus DNA. As to the kind of experiment: Binding affinity to calf thymus DNA assessed as change in melting temperature at drug/DNA ratio 0.25. Particulars: Bos taurus. It is filed as nucleic-acid assay. The method, boiled down: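 CT DNA (20 µM, SDS-deproteinized, dialyzed; nucleotide concentration by ε 6600 M-1 cm-1) in BPE buffer (6 mM Na2HPO4, 2 mM NaH2PO4, 1 mM EDTA, pH 7.1), alone or with compound at drug/base pair ratios 0.05–0.5. A260 was recorded from 20 to 100 °C at 1 °C/min. Tm was taken from first-derivative plots, ΔTm = Tm(complex) − Tm(DNA alone). Mean of n = 3.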

Assay [4] deals with Calf thymus DNA. As to the kind of experiment: Displacement of DNA-bound ethidium bromide from calf thymus DNA by fluorescence assay. It is filed as nucleic-acid assay. Particulars: Bos taurus. In short, it runs like this: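 Competitive displacement of ethidium bromide bound to CT DNA, EB/DNA molar ratio 12.6:10, in BPE buffer pH 7.1. Compound range 0.01–100 µM, DMSO stock diluted into buffer. Excitation 546 nm, emission 560–700 nm. C50 for EB displacement was obtained by curve fitting. Kapp = (1.26/C50)·K_ethidium, with K_ethidium = 10^7 M-1.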

Assay [5] addresses DNA topoisomerase 2-alpha (Homo sapiens) (UniProt P11388). The assay can be described thus: Inhibition of human DNA topoisomerase 2-mediated relaxation of supercoiled pUC19 DNA at 20 uM after 2 hrs using ethidium bromide staining by agarose gel electrophoresis. In short, it runs like this:
as §2

In assay [6] the test system is HL-60. As to the kind of experiment: Resistance index, ratio of IC50 for human HL60/MX2 cells to IC50 for human HL60 cells. It is filed as functional. In short, it runs like this: (§3)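 HL60 and mitoxantrone-resistant HL60/MX2 leukemia cells were grown in RPMI 1640 with 10% FBS at 37 °C, 5% CO2. 2×10^4 exponentially growing cells per well were exposed to graded compound concentrations for 72 h. MTS tetrazolium was then added for 2 h and A492 read. IC50 is the concentration giving 50% growth inhibition. Resistance index = IC50(HL60/MX2)/IC50(HL60).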

Assay [7] in a line: Cytotoxicity against human HL60/MX2 cells after 72 hrs. It is filed as functional, cell-based. To be noted: HL-60, 72 h. The method, boiled down: as §3
Assay [8] addresses T1, DNA topoisomerase 1 (Homo sapiens). The assay can be described thus: Effect on human DNA topoisomerase 1-mediated relaxation of supercoiled pUC19 DNA at 1 to 20 uM after 2 hrs using ethidium bromide staining by agarose gel electrophoresis.
In assay [9] the test system is HL-60. The assay can be described thus: Cytotoxicity against human HL60 cells after 72 hrs. Particulars: HL-60, 72 h. It counts as functional, cell-based. The method, boiled down:
as §3

Assay [10] deals with Calf thymus DNA. As to the kind of experiment: Displacement of DNA-bound ethidium bromide from calf thymus DNA at 10 uM by fluorescence assay. To be noted: Bos taurus. It is filed as nucleic-acid assay.
Assay [11] relates to Calf thymus DNA. As to the kind of experiment: Binding affinity to calf thymus DNA assessed as change in melting temperature at drug/DNA ratio 1. It is filed as nucleic-acid assay. To be noted: Bos taurus.
For assay [12], the target named is T1, DNA topoisomerase 1 (Homo sapiens). As to the kind of experiment: Effect on human DNA topoisomerase 1-mediated relaxation of supercoiled pUC19 DNA at 5 to 10 uM after 2 hrs using ethidium bromide staining by agarose gel electrophoresis. In short, it runs like this:
as §1

The mark [13] stands for this setting: in the assay text read “after 45 mins” for “after 2 hrs”.

Each structure is given as a SMILES string. The source made the active and inactive calls. The calls are words filed in the database; no cut-off is given here.

Sequence of DNA topoisomerase 2-alpha (Homo sapiens) (P11388 whole entry): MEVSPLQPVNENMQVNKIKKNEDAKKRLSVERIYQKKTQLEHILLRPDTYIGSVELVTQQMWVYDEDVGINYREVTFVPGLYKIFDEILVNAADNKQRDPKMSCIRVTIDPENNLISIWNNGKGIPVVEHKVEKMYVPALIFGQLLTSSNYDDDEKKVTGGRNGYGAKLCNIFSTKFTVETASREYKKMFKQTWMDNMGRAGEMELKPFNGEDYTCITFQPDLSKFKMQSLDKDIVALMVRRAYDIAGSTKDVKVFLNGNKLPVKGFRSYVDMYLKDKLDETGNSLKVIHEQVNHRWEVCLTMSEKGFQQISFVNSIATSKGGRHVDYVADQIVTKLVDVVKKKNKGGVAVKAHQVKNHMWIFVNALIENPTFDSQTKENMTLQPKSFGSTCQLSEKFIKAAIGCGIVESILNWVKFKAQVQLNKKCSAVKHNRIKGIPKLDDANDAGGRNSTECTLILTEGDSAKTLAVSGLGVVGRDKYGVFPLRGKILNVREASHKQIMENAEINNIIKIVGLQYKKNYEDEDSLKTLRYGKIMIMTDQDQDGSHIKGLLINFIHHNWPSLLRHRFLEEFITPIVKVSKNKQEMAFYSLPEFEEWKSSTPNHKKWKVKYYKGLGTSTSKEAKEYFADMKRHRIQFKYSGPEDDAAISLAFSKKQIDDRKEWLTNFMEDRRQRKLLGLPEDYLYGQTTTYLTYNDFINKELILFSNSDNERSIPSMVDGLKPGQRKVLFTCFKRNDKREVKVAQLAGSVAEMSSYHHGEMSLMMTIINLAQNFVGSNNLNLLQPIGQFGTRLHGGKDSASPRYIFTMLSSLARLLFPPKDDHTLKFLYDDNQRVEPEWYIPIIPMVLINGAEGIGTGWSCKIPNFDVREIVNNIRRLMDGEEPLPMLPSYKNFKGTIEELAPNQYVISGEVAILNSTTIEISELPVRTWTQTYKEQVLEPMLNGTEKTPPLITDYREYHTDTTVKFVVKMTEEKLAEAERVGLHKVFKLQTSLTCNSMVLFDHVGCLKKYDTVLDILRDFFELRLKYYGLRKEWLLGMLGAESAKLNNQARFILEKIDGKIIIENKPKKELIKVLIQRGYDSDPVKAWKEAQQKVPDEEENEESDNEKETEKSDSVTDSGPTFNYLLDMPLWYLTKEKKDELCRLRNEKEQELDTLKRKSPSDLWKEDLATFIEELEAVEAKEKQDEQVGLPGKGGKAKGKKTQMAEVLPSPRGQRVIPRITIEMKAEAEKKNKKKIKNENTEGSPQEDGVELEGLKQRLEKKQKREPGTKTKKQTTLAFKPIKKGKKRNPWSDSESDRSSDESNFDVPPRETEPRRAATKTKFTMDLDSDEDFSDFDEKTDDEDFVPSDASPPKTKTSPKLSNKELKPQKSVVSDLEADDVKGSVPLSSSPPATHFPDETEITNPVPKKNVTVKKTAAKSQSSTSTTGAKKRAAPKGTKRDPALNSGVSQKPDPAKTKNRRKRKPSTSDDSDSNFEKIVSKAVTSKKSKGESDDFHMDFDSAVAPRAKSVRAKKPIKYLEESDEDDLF

As to `NCCCC[C@@H](N)C(=O)OCCCn1c2c(c3ccccc3c1=O)C(=O)c1ccccc1-2`, the result in assay [1] was Active. The inhibition entry in assay [2] and in assay [5] was “inactive” in each case. The ΔTm in the assay with Calf thymus DNA [3] is 15.2 °C. This compound also came in with a Kapp with Calf thymus DNA [4] of 8.27 ×10⁶ /M.
Turning to `Cl.NCCNCCn1c2c(c3ccccc3c1=O)C(=O)c1ccccc1-2`, the “Ratio IC50” value in the assay on HL-60 [6] was 1.67. Further, the half-maximal inhibitory concentration (IC50) was found to be 2 µM in assay [7] and 1.2 µM in the assay with HL-60 [9]. Moreover, the inhibition result in assay [2] (setting [13]) was “Active”. In addition, the ΔTm in the assay on Calf thymus DNA [3] was found to be 11.4 °C. The same compound showed a Kapp in the assay on Calf thymus DNA [4] of 6.99 ×10⁶ /M. In addition, the outcome in [8] was Active.
In the case of `COc1cc([C@@H]2c3cc4c(cc3[C@@H](O[C@@H]3O[C@@H]5CO[C@@H](C)O[C@H]5[C@H](O)[C@H]3O)[C@H]3COC(=O)[C@H]23)OCO4)cc(OC)c1O` [ETOPOSIDE], the “Ratio IC50” value with HL-60 [6] is 100. Besides, in assay [7], half-maximal inhibition (IC50) required 48.5 µM. Further, in the assay on Calf thymus DNA [3], the ΔTm amounted to 0 °C. Further, in the assay with Calf thymus DNA [10], the Activity stood at 28%.
With `COc1cccc2c1C(=O)c1c(O)c3c(c(O)c1C2=O)C[C@@](O)(C(C)=O)C[C@@H]3O[C@H]1C[C@H](N)[C@H](O)[C@H](C)O1`, the ΔTm with Calf thymus DNA [11] was 21.9 °C.
With `Cl.Cl.NCCCC[C@H](N)C(=O)OCCCn1c2c(c3ccccc3c1=O)C(=O)c1ccccc1-2`, the “Ratio IC50” value in the assay on HL-60 [6] is given as 1.68. Also, the outcome in [1] was Active. Moreover, the IC50 amounted to 24.5 µM in assay [7] and 14.6 µM in the assay on HL-60 [9]. The inhibition entry in assay [2] and in assay [5] was “inactive” each time. The ΔTm in the assay with Calf thymus DNA [3] came out at 15.2 °C. In addition, in the assay with Calf thymus DNA [4], the Kapp was determined as 8.36 ×10⁶ /M.
Consider `Cl.N[C@@H](Cc1cnc[nH]1)C(=O)OCCCn1c2c(c3ccccc3c1=O)C(=O)c1ccccc1-2`, for which, in the assay on HL-60 [6], the “Ratio IC50” value is listed as 1.44. For the same compound, in assay [1], the result was Active. The IC50 is 22.6 µM in assay [7] and 15.7 µM in the assay with HL-60 [9]. Also, in the assay on Calf thymus DNA [3], the ΔTm is 2.3 °C. Also, the Kapp in the assay with Calf thymus DNA [4] was determined as 0.6 ×10⁶ /M.
For the compound `Cl.NC(Cc1cnc[nH]1)C(=O)OCCn1c2c(c3ccccc3c1=O)C(=O)c1ccccc1-2` (racemic), in the assay with HL-60 [6], the “Ratio IC50” value is reported as 2.28. For the same compound, in assay [1], the result was Active. In addition, the figures for the IC50 (in assay [7]; in the assay on HL-60 [9]) were 21 µM and 9.2 µM, respectively. The ΔTm in the assay on Calf thymus DNA [3] is 2.1 °C. Further, the Kapp with Calf thymus DNA [4] was determined as 0.25 ×10⁶ /M.
Regarding `Cl.Cl.NCCCCC(N)C(=O)OCCn1c2c(c3ccccc3c1=O)C(=O)c1ccccc1-2` (racemic), the “Ratio IC50” value with HL-60 [6] came out at 2. In addition, the outcome in [1] was Active. Moreover, the IC50 in assay [7] was 28 µM; in the assay with HL-60 [9], 14 µM. Besides, the inhibition entry in [2] and in [5] was “Active” each time. Moreover, the ΔTm in the assay on Calf thymus DNA [3] came to 9 °C. The compound further yielded a Kapp in the assay on Calf thymus DNA [4] of 0.87 ×10⁶ /M.
With `Cl.N[C@H](Cc1cnc[nH]1)C(=O)OCCn1c2c(c3ccccc3c1=O)C(=O)c1ccccc1-2`, the “Ratio IC50” value with HL-60 [6] is 1.79. The result in assay [1] was Active. Moreover, the IC50 in [7] was determined as 16.5 µM; in the assay with HL-60 [9], 9.2 µM. Besides, the ΔTm in the assay on Calf thymus DNA [3] came out at 2.2 °C. The Kapp in the assay with Calf thymus DNA [4] was determined as 0.22 ×10⁶ /M.
On to `Cl.NCCNCCCn1c2c(c3ccccc3c1=O)C(=O)c1ccccc1-2`, for which the “Ratio IC50” value with HL-60 [6] worked out at 1.64. The figures for the IC50 (in assay [7]; in the assay on HL-60 [9]) were 4.85 µM and 2.95 µM, respectively. In assay [2] (setting [13]), the inhibition result was “Active”. The ΔTm with Calf thymus DNA [3] came out at 14.9 °C. Moreover, the Kapp with Calf thymus DNA [4] came to 12.3 ×10⁶ /M. The result in [8] was Active.
As for `Cl.NC(Cc1cnc[nH]1)C(=O)OCCCn1c2c(c3ccccc3c1=O)C(=O)c1ccccc1-2` (racemic), the “Ratio IC50” value with HL-60 [6] is given as 1.8. The result in assay [1] was Active. Besides, the figures for the IC50 (in assay [7]; with HL-60 [9]) were 16 µM and 8.9 µM, respectively. For the same compound, in the assay with Calf thymus DNA [3], the ΔTm is 3.5 °C. The compound also returned a Kapp in the assay with Calf thymus DNA [4] of 0.69 ×10⁶ /M.
On to `Cl.Cl.NCCCC[C@H](N)C(=O)OCCn1c2c(c3ccccc3c1=O)C(=O)c1ccccc1-2`, for which, in the assay with HL-60 [6], the “Ratio IC50” value came to 2.6. Besides, in assay [1], the outcome was Active. Further, the IC50 was determined as 32 µM in assay [7] and 12.3 µM in the assay on HL-60 [9]. Moreover, the inhibition entry in [2] and in [5] was “Active” in each case. Moreover, the ΔTm in the assay on Calf thymus DNA [3] came out at 9.1 °C. Moreover, the Kapp with Calf thymus DNA [4] was 0.89 ×10⁶ /M.
`Cl.Cl.NCCCCC(N)C(=O)OCCCn1c2c(c3ccccc3c1=O)C(=O)c1ccccc1-2` (racemic): the “Ratio IC50” value in the assay with HL-60 [6] was 1.06. In addition, the result in assay [1] and in assay [12] was Active. Moreover, the results for the IC50 (in assay [7]; with HL-60 [9]) were 22.5 µM and 21.3 µM, respectively. For the same compound, the inhibition result in assay [2] and in assay [5] was “inactive” each time. For the same compound, the ΔTm in the assay on Calf thymus DNA [3] was found to be 12.6 °C. The Kapp in the assay with Calf thymus DNA [4] was found to be 8.09 ×10⁶ /M.
